Reference: ChEMBL document CHEMBL1124291, “New actinomycin D analogues as superior chemotherapeutic agents against primary and advanced colon tumors and colon xenografts in nude mice” (J Med Chem, 1988)

Tests used:
[1] = species on record: Rattus norvegicus; assay: DNA-cleaving ability expressed as % of closed circular pBR322 DNA cleaved at 100 uM conc 100 uM; format: functional
Method in brief: (§1)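 pBR322 DNA (200 μM nucleotides) in 10 mM Tris·HCl pH 7.8 and 50 mM NaCl, with 4 mM Na₂S₂O₄ and 100 μM FeCl₂. Incubated with drug for 1 h at 20 °C, kept air-saturated. Supercoiled and open-circular forms were separated by agarose gel electrophoresis, stained with ethidium bromide and quantitated by densitometry. % cleaved was calculated from the open- and closed-circular amounts.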

[2] = test system: P388; assay: 50% inhibition of incorporation of precursor [3H]thymidine into DNA P388 cell lines; format: functional, cell-based; details: Mus musculus, P388, 2 h
[3] = species on record: Mus musculus; assay: Percent of the SAD glucuronide and/or sulfate isolated from incubation mixture containing tumor cell homogenate(T) after 8.0, 10.5 min
[4] = test system: MC-38; assay: Number of toxic deaths/number of mice in a group of non tumored mice treated in parallel with the tumor-bearing mice and observed for 100 days at a dose 0.60 mg/Kg; value given as 1/9; format: toxicity; details: mouse, in vivo, 0.6 mg/kg, 2400 h
Method in brief: (§2)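 Non-tumored CDF1 mice were treated in parallel with colon 38 tumor-bearing mice: iv injections on days 1, 5 and 9, groups of nine. Deaths were counted over 100 days of observation and reported as toxic deaths / mice in group.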

[5] = test system: P388 (Mus musculus); assay: Percent of the protein conjugates isolated from incubation mixture containing tumor cell homogenate(T)
[6] = test system: P388 (Mus musculus); assay: Percent of the tissue bound conjugates isolated from incubation mixture containing tumor cell homogenate(T)
[7] = test system: MC-38; assay: Mean survival time of treated / untreated group x100. (number of over 100-day survivors/number of total mice in the group) at a dose 0.30 mg/kg; format: functional, Mus musculus; details: dose 0.3 mg/kg
Method in brief: (§3)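 CDF1 mice were implanted sc on day 0 with colon 38 adenocarcinoma fragments (70 mg) and given iv drug on days 1, 5 and 9. %T/C = median survival of treated / untreated × 100. Number of mice surviving over 100 days / group total is given in parentheses.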

[8] = species on record: Rattus norvegicus; assay: Percent of the SAD isolated from incubation mixture containing tumor cell homogenate(T) after 7.7 min; format: functional
Method in brief: (§4)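 Tritiated analogues were incubated with two systems. (T) sonicated P388 cell homogenates, 37 °C for 16 h. (M) liver microsomes from phenobarbital-induced rats, 6 h with an NADPH-generating system (glucose-6-phosphate dehydrogenase plus glucose 6-phosphate). Metabolites and water-soluble conjugates were isolated, separated by HPLC and expressed as percentages.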

[9] = species on record: Rattus norvegicus; assay: Percent of the SAD isolated from incubation mixture containing rat micro somes, after 20.0 min
[10] = test system: MC-38; assay: Mean survival time of treated / untreated group x100. (number of over 100-day survivors/number of total mice in the group) at a dose 0.60 mg/kg; format: functional, Mus musculus; details: dose 0.6 mg/kg; method in brief: as §3
[11] = species on record: Rattus norvegicus; assay: Percent of the unconverted isolated from incubation mixture containing rat microsomes; format: functional; method in brief: as §4
[12] = test system: MC-38; assay: Activity against advanced carcinoma C38 Tumor in CDF1 Mice at dose 0.60 mg/ kg measured as % inhibition of tumor; format: functional; details: Mus musculus
[13] = species on record: Rattus norvegicus; assay: Percent of the unidentified metabolites isolated from incubation mixture containing rat microsomes; format: functional; method in brief: as §4
[14] = test system: P388; assay: Antitumor activity in P388/ADR (adriamycin resistant) in male BDF1 mice measured as optimal dose at dose 0.10-1.0 mg/kg/ inj, inp
[15] = test system: MC-38; assay: Activity against advanced carcinoma C38 Tumor in CDF1 Mice at dose 1.20 mg/ kg measured as % inhibition of tumor; format: functional; details: Mus musculus
[16] = test system: HT-29; assay: 50% inhibition of incorporationf precursor [3H]thymidine into DNA HT-29 cell lines; format: functional, cell-based; details: Homo sapiens, HT-29, 2 h
Method in brief: (§5)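 HT-29 colon carcinoma monolayers, 10^4 cells per well, five wells per concentration. Drug exposure lasted 2 h, with [³H]thymidine and [2-¹⁴C]uridine (0.5 μCi each) added for the last hour. Cells were washed, trypsinized, counted and precipitated onto glass-fiber filters with 10% TCA. Acid-precipitable radioactivity was measured. IC50 is the concentration inhibiting 50% of incorporation; data are averages of replicate experiments.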

[17] = species on record: Rattus norvegicus; assay: Percent of the protein conjugates isolated from incubation mixture containing rat microsomes; format: functional; method in brief: as §4
[18] = species on record: Rattus norvegicus; assay: The formation of adrenochrome from epinephrine in the absence of SOD(super oxide dismutase); format: functional
Method in brief: (§6)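 Drug-stimulated superoxide generation with rat liver microsomal enzymes and NADPH as cofactor. NADPH oxidation was read at 340 nm. Adrenochrome formed from epinephrine was read at 480 nm, with or without superoxide dismutase. % stimulation = [(drug-stimulated rate − basal rate)/basal rate] × 100. Values are mean ± standard error of triplicate analyses.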

[19] = test system: MC-38; assay: Number of toxic deaths/number of mice in a group of non tumored mice treated in parallel with the tumor-bearing mice and observed for 100 days at a dose 1. 20 mg/Kg; value given as 2/9; format: toxicity, cell-based; details: mouse, in vivo, 2400 h; method in brief: as §2
[20] = species on record: Rattus norvegicus; assay: Stimulation of NADPH oxidation in the presence of rat liver microsomes; format: functional; method in brief: as §6
[21] = test system: P388 (Mus musculus); assay: Percent of the unconverted isolated from incubation mixture containing tumor cell homogenate(T)
[22] = DNA-cleaving ability expressed as % of closed circular pBR322 DNA cleaved at 10 uM conc 10 uM
[23] = species on record: Rattus norvegicus; assay: The formation of adrenochrome from epinephrine in the presence of SOD(super oxide dismutase); + denotes ' Inhibited'; format: functional; method in brief: as §6
[24] = test system: P388 (Mus musculus); assay: Percent of the unidentified metabolites isolated from incubation mixture containing tumor cell homogenate(T)
[25] = test system: MC-38; assay: Activity against advanced carcinoma C38 Tumor in CDF1 Mice at dose 0.30 mg/ kg measured as % inhibition of tumor; format: functional; details: Mus musculus
[26] = test system: P388; assay: 50% inhibition of incorporation precursor [14C]uridine into RNA P388 cell lines; format: functional, cell-based; details: Mus musculus
[27] = test system: MC-38; assay: Number of toxic deaths/number of mice in a group of non tumored mice treated in parallel with the tumor-bearing mice and observed for 100 days at a dose 0.30 mg/Kg; value given as 0/9; format: functional, Mus musculus; method in brief: as §2
[28] = test system: MC-38; assay: Mean survival time of treated / untreated group x100. (number of over 100-day survivors/number of total mice in the group) at a dose 1.20 mg/kg; format: functional, Mus musculus; details: dose 1.2 mg/kg; method in brief: as §3
[29] = test system: B16; assay: in vivo Antitumor activity against B16 melanoma cells at dose 300 ug/Kg /inj measured as Mean survival time (MST); format: functional, Mus musculus
Method in brief: (§7)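 BDF1 mice in groups of nine were implanted ip on day 0 with 0.2 mL of 1:5 (w/v) B16 melanoma brei; drugs were given ip. Survival is reported as median survival time in days with range, and as %ILS, with survivors counted on day 65 out of total injected.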

[30] = test system: HT-29; assay: 50% inhibition of incorporationf precursor [3H]thymidine into RNA HT-29 cell lines; format: functional, cell-based; details: Homo sapiens, HT-29, 2 h; in the assay text read “[14C]uridine” for “[3H]thymidine”; method in brief: as §5
[31] = species on record: Rattus norvegicus; assay: DNA-cleaving ability expressed as % of closed circular pBR322 DNA cleaved […] conc 50 uM; format: functional; method in brief: as §1
[32] = test system: B16; assay: in vivo Antitumor activity against B16 melanoma cells at a optimal dose 300 ug/Kg /inj measured as %ILS (%increase life span); format: functional; details: Mus musculus; method in brief: as §7
[33] = species on record: Rattus norvegicus; assay: Percent of the tissue bound conjugates isolated from incubation mixture containing rat microsomes; format: functional; method in brief: as §4
[34] = test system: pBR322 plasmid DNA; assay: DNA-cleaving ability expressed as % of closed circular pBR322 DNA cleaved […]

## Cc1c2oc3c(C)c4oc(CC(=O)NCCCCN)nc4c(C(=O)N[C@@H]4C(=O)N[C@H](C(C)C)C(=O)N5CCC[C@H]5C(=O)N(C)CC(=O)N(C)[C@@H](C(C)C)C(=O)O[C@@H]4C)c3nc-2c(C(=O)N[C@@H]2C(=O)N[C@H](C(C)C)C(=O)N3CCC[C@H]3C(=O)N(C)CC(=O)N(C)[C@@H](C(C)C)C(=O)O[C@@H]2C)c(N)c1=O
[1]
  Activity: 58%
[2]
  IC50: 430 nM
[3]
  Activity: 40%
[4]
  Toxic deaths: 1
[5]
  Activity: 8%
[6]
  Activity: 5%
[7]
  T/C: 170%
[8]
  Activity: 20%
[9]
  Activity: 65%
[10]
  T/C: 250%
[11]
  Activity: 10%
[12]
  inhibition in vivo at 0.6 mg/kg: 93%
[13]
  Activity: 8%
[14]
  optimal dose: 1 mg/kg
[15]
  inhibition in vivo at 1.2 mg/kg: 94%
[16]
  IC50: 365 nM
[17]
  Activity: 10%
[18]
  Adrenochrome formation: 22.1 nM min-1 (mg of protein)-1
[19]
  Toxic deaths: 2
[20]
  NADPH oxidation (nM min-1 (mg of protein)-1): 87.1
[21]
  Activity: 20%
[22]
  Activity: 40%
[23]
  Adrenochrome formation: Inhibited
[24]
  Activity: 5%
[25]
  inhibition in vivo at 0.3 mg/kg: 80%
[26]
  IC50: 55 nM
[27]
  Toxic deaths: 0
[28]
  T/C: 231%
[29]
  MST: 62
[30]
  IC50: 65 nM
[31]
  Activity: 50%
[32]
  ILS at 0.3 mg/kg: 114%
[33]
  Activity: 5%
[34]
  Activity: 45%
